According to ChEMBL document CHEMBL1141215, “Design, synthesis, and microbiological evaluation of new Candida albicans CYP51 inhibitors” (2005):
In brackets after ≈: the same amount, converted by molar mass.

Columns and labels:
Candida albicans = assay: Antifungal activity against Candida albicans; type: functional; details: CA-6
Outline: (§1)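 Broth microdilution per NCCLS M27-A in RPMI 1640 buffered with 0.165 M MOPS, pH 7. Strains were C. albicans CA-6 (vaginal clinical isolate) and C. krusei ATCC 6258. Inocula came from 24 h cultures on Sabouraud dextrose agar at 28 °C, washed in saline and counted by hemocytometer. Serial dilutions ran 0.9–500 µg/mL. MIC was the lowest concentration giving 80% turbidity reduction versus drug-free control.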

Mus musculus [1] = assay: Survival of mouse administered at 14 mg/kg/day, ip; type: functional, CD1; details: route intraperitoneal
Outline: (§2)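 Female CD1 mice (8–10 weeks, 25–30 g), 10 per group, infected iv via lateral tail vein with 1×10^5 C. albicans CA-6 cells (24 h Sabouraud culture at 28 °C, saline-washed). Dosing was ip at 14 mg/kg in DMSO/H2O (1:4), 2 h before infection and then daily for 8 days. Median survival time was compared by Mann–Whitney U test, and dead/total was counted at day 30.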

Mus musculus [2] = assay: Median survival time in mouse at 14 mg/kg/day, ip; type: functional, CD1; details: route intraperitoneal; outline: as §2
Pichia kudriavzevii = assay: Antifungal activity against Candida krusei; type: functional; details: 6258; outline: as §1

Row | Structure (SMILES) | MIC (Candida albicans) [µg/mL] | Survival (Mus musculus [1]) [days] | MST (Mus musculus [2]) [days] | MIC (Pichia kudriavzevii) [µg/mL]
1 | OC(Cn1cncn1)(Cn1cncn1)c1ccc(F)cc1F [FLUCONAZOLE] | < 1.8 | 23 | >30 | 62.5 (≈ 204 µM)
2 | CCCCOC1Oc2ccc(C(O)Cn3ccnc3)cc2N(C)C1=O (stereo not drawn) | 125 (≈ 362 µM) | 4 | 12 | 31.2 (≈ 90.3 µM)
3 | CN1C(=O)COc2ccc(C(Cn3ccnc3)OCc3ccc(Cl)cc3)cc21 (stereo not drawn) | 7.8 (≈ 19.6 µM) | – | – | 15.6 (≈ 39.2 µM)
4 | CCCCC1Oc2ccc(C(O)Cn3ccnc3)cc2N(C)C1=O (stereo not drawn) | 125 (≈ 379 µM) | 9 | 14 | 125 (≈ 379 µM)
5 | CCCCOC1Sc2ccc(C(O)Cn3ccnc3)cc2N(C)C1=O (stereo not drawn) | 31.2 (≈ 86.3 µM) | 9 | 14 | 125 (≈ 346 µM)
6 | CN1C(=O)COc2ccc(C(O)Cn3ccnc3)cc21 (stereo not drawn) | 250 (≈ 915 µM) | – | – | 31.2 (≈ 114 µM)
7 | CN1C(=O)CSc2ccc(C(O)Cn3ccnc3)cc21 (stereo not drawn) | 62.5 (≈ 216 µM) | – | – | 250 (≈ 864 µM)
8 | CN1C(=O)CSc2ccc(C(Cn3ccnc3)OCc3ccc(Cl)cc3)cc21 (stereo not drawn) | < 1.8 | – | – | 15.6 (≈ 37.7 µM)
9 | CCCCC1Sc2ccc(C(O)Cn3ccnc3)cc2N(C)C1=O (stereo not drawn) | 31.2 (≈ 90.3 µM) | 9 | 14 | 250 (≈ 724 µM)
